# A selection: hits, their analogues and other compounds. The true share with any hit is near 7.6%.
# Jurkat tox 60K: cytotoxicity toward Jurkat T cells, primary screen, cytotoxicity control, cell-based, Jurkat E6.1, 60K MLSMR library; Jurkat E6.1 viability, ATP luminescence, 48 h; inhibition, % at 4 µM; 56,000 compounds, 1.2% hits; AID 463, 2006;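 active = inhibition above the mean inhibition of all tested compounds plus 3 SD, cut at about 28% in these data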
# D1 allo mod: D1 CRE-luciferase signal change, two-sided – cell-based, HEK293 D1, dopamine EC30, D1 allosteric modulator project, primary screen; D(1A) dopamine receptor (Homo sapiens), P21728; dopamine EC30 potentiation; actives deviate in either direction; B-score at 10 µM; 58,000 compounds, 5.9% hits; AID 641, 2007;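 active = luminescence count or its row- and column-corrected plate score outside the 99.7% band of the plate's sample wells, on either side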
# HEK293 NFkB inh: inhibitors of PMA/ionomycin-induced NF-kB reporter, primary screen, antigen receptor NF-kB inhibitor project, cell-based, HEK-293 luciferase reporter, luminescence | HEK-293 NF-kB luciferase reporter | inhibition, % at 3 µM | 62,000 compounds, 0.21% hits | AID 465, 2006;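 active = inhibition above the mean of all tested compounds plus 3 SD, cut at about 40% in these data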;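 also: 0% = stimulated DMSO wells and 100% = 10 µM reference inhibitor 5653914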
#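 System: NF-kB luciferase reporter HEK-293 cells | Replication: Single test | Control set: DMSO vs reference inhibitor | Evaluation: % inhibition | Schedule: 1 h pretreatment, 16 h stimulation, 37 °C | Probe or stimulus: PMA with ionomycin | Compound dosing: One dose, 3 µM | Detection: Luciferase luminescence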
# M1 ag: M1 muscarinic receptor agonists, primary screen, CHO-M1 cells, Fluo-4 calcium, agonist mode. Muscarinic acetylcholine receptor M1. Fluo-4 calcium fluorescence; stronger effect = higher value. B-score at 10 µM. 64,000 compounds, 3% hits;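 active = fluorescence rise, raw or as B-score row- and column-corrected plate score, outside the 99.7% band of its plate's samples, either direction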
# hDAT+cocaine: changed hDAT dopamine uptake under cocaine IC80, either direction, primary screen, cocaine antagonist project, cell-based, LLC-PK1 hDAT, [14C]-dopamine uptake, MLSMR; Sodium-dependent dopamine transporter (Homo sapiens), Q01959; LLC-PK1 hDAT cells, [14C]-dopamine uptake with cocaine IC80; actives deviate in either direction; B-score at 10 µM; 110,000 compounds, 1.3% hits;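 active = Z score or B-score, a plate-position-corrected score, falls beyond the plate's 99.7% confidence bounds, in either direction; inactive = both scores lie inside the 99.7% bounds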;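 also: scored against the spread of the other compound wells on the same plate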
# M1 antagonist: antagonists of rat M1 muscarinic receptor; Muscarinic acetylcholine receptor M1 (Rattus norvegicus), P08482; CHO-M1 cells, Fluo-4 calcium, ACh EC80 antagonist mode; stronger effect = lower value; B-score at 10 µM; 64,000 compounds, 3.4% hits;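 active = calcium fluorescence response, raw or row-and-column corrected B-score, differing from the plate sample mean either way at a set confidence level, mostly lower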
# Target sequence (P08482 whole entry, looked up): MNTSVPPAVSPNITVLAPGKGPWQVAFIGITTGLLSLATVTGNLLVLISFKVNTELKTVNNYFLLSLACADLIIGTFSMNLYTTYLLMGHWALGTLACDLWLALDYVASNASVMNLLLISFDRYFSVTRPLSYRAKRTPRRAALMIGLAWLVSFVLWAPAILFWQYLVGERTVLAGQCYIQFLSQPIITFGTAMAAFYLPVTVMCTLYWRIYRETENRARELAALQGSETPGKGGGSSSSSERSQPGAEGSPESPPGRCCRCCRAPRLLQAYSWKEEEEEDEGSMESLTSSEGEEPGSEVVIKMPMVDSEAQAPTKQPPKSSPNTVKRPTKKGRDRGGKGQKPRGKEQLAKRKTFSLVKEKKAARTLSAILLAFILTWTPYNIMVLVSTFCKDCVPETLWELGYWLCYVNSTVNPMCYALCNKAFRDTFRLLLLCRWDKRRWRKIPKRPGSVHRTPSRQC
# M1 ag confirm: rat M1 muscarinic receptor agonists, confirmation, CHO-M1 cells, Fluo-4 calcium, duplicate retest. Fluo-4 calcium fluorescence, agonist mode; actives lie on both sides. AID 1488, 2009. shares compounds with M1 ag. fluorescence change (max-min) at 10 µM. 1,700 compounds, 19% hits;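 active = fluorescence change differs from the solvent-only DMSO control mean at a set confidence level in both duplicate runs; inconclusive = differs from solvent-only control mean in just one of two runs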;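 also: an EC20 dose of acetylcholine follows compound addition during the same imaging run; raw fluorescence intensity difference in instrument units with no normalization to controls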
# M4 agonist ctr: agonist activity at rat M4 receptor, confirmation, counter-screen for M1 allosteric modulator project, cell-based, agonist mode; shares compounds with M1 ag; CHO M4/Gqi5 cells, Fluo-4 calcium fluorescence; actives lie on both sides; fluorescence change (max-min) at 10 µM; 1,700 compounds, 9% hits; AID 1741, 2009;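 active = fluorescence change differing from the plate's solvent-only control wells at 99.7% confidence in both duplicates, whether higher or lower; inconclusive = differs from solvent controls in only one of two duplicates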
# Numbers without * were called inactive; ? = inconclusive; . = no result shown.
SMILES,Jurkat tox 60K,D1 allo mod,HEK293 NFkB inh,M1 ag,hDAT+cocaine,M1 antagonist,M1 ag confirm,M4 agonist ctr
Cc1cccc(NC(=O)c2sc3nc(-c4ccccc4)cn3c2C)n1,9.9,0.139,8.5,2.39*,3.21,-0.717,?,-43
CCc1cc2c(NCCC(=O)O)ncnc2s1,.,-0.18,14.3,11.4*,0.609,-0.163,-8.61,-44.6
COc1ccc(S(=O)(=O)NCCCCNS(=O)(=O)c2ccc(OC)cc2)cc1,-7.4,-0.244,17.1,-4.2*,-0.315,-2.18,-19.4,-23.3
CCOc1ccc(N2CC(C(=O)Nc3ccc(S(=O)(=O)N4CCOCC4)cc3)CC2=O)cc1 (stereo not drawn),-2.9,1.44,22.6,-0.103,0.342,-0.201,.,.
Cc1ccc(N(CC(=O)Nc2ccccc2-c2ccccc2)S(=O)(=O)c2ccccc2)cc1,.,.,.,.,0.0101,.,.,.
O=C(CN1C(=O)CSC1=O)NCc1ccccc1,-0.9,-0.702,-1.7,-0.554,-0.05,-0.0207,.,.
COc1cc(NC(=O)c2cccs2)c(OC)cc1NC(=O)c1ccco1,19.3,-0.441,0.6,0.228,.,-0.4,.,.
Cc1ccccc1OCC(=O)Nc1cccc(NC(=O)c2ccco2)c1,-2.4,-1.5,15.4,7.02*,0.104,0.543,?,?
COC(=O)C1=C(C)N(CCC2=CCCCC2)C(=O)C1,4.8,-0.129,18.9,0.727,0.0778,-0.815,.,.
C=C(C)CSc1nnc2n(C)c(=O)c3c4c(sc3n12)CCC4,.,.,.,3.48*,0.00599,0.00448,-19.2,?
CCOc1ccccc1NC(=O)c1cccc(NC(=O)c2ccco2)c1,81.3*,0.727,41.8*,5.57*,0.287,-0.681,13.2,-24.2
O=C(CCCN1C(=O)c2ccccc2C1=O)Nc1ccccc1C(=O)N1CCOCC1,5.5,-0.208,-7.0,2.31*,-0.405,0.681,-18.9,-31
COc1ccccc1NC(=O)C1=C(C)Nc2nc(-c3cccs3)nn2C1c1cccc(O)c1 (stereo not drawn),2.9,0.606,11.9,8.45*,.,-1.28,?,?
CCN1C(=O)CSc2ccc(C(=O)NCc3ccccc3OC)cc21,.,.,.,.,1.15,.,.,.
COc1ccccc1NC(=O)CSc1nnc(C)o1,.,0.0368,13.4,2.39*,-0.257,0.0781,-11.8,-29
CCN(c1ccccc1)S(=O)(=O)c1ccc(F)cc1C,-4.8,0.7,2.7,15.2*,-0.255,-0.0179,?,-56.9
Cc1ccc(C)c(N2CCN(C(=O)c3ccc(CS(=O)(=O)c4ccccc4C)o3)CC2)c1,39.8*,-0.385,29.0,2.82*,1.44,-1.15,-18.7,-28.1
C=CCOC(=O)C1=C[C@H](c2ccc(C(F)(F)F)cc2)[C@@H](CCCO)[C@H](OCC)O1,.,.,.,.,-0.437,.,.,.
CC(=O)c1c(C)nn(C(C)CC(=O)O)c1C (stereo not drawn),6.5,-0.313,20.5,0.099,-0.0458,-0.142,.,.
N#CC(c1nc2ccccc2nc1N1CCCC1)S(=O)(=O)c1ccccc1 (stereo not drawn),.,.,13.2,3.97*,1.41,-0.23,35.9,33.7
O=C1CN(C(=O)c2ccc(Br)o2)C(c2ccc(F)cc2)c2cc(Cl)ccc2N1 (stereo not drawn),-4.3,1.3,21.5,2.82*,-0.658,-0.845,-14.6,?
O=C(Nc1ccc2nc(-c3ccco3)c(-c3ccco3)nc2c1)NC1CC1,.,.,.,.,-0.418,.,.,.
O=c1c2c(nc3n1CCCCC3)-c1ccccc1CC21CCCCC1,.,.,.,.,-0.427,.,.,.
COc1ccc(N(CC(=O)N2CCCCCC2)S(=O)(=O)c2c(C)[nH]c(=O)[nH]c2=O)cc1,.,.,.,.,-1.94,.,.,.
CCn1c(=O)cc(OCC(=O)N2CCc3ccccc32)c2ccccc21,-7.9,-0.426,0.4,-0.049,0.68,0.842,.,.
SMILES,Jurkat tox 60K,D1 allo mod,HEK293 NFkB inh,M1 ag,hDAT+cocaine,M1 antagonist,M1 ag confirm,M4 agonist ctr
O=C(OCC(=O)N1CCN(C(=O)c2ccco2)CC1)c1ccccc1OCc1ccc(Cl)cc1,-10.8,-1.78,7.9,4.46*,0.966,0.0829,-17.8,?
CN(C)c1ccc(C=Nc2ccccc2)cc1,.,.,.,.,-0.974,.,.,.
COc1ccccc1NC(=O)c1sc2ncn(Cc3ccccc3C)c(=O)c2c1C,.,.,.,.,0.458,.,.,.
c1ccc(-n2ncc3c2ncn2cnnc32)cc1,-2.2,.,21.0,27.1*,-0.415,-0.771,-9.48,-33
Cc1cc(S(=O)(=O)N2CCN(Cc3ccc4c(c3)OCO4)CC2)cc(C)c1N1CCCC1=O,2.5,-4.63*,11.2,3.31*,-0.0719,0.85,-17.5,-40.4
CCOC(=O)c1ccc(NC(=O)C2CCN(S(=O)(=O)c3ccccc3)CC2)cc1,-6.8,-1.34,0.8,-0.281,0.788,-0.0781,.,.
CCN=C(NCC)SC1CC(=O)N(c2ccccc2)C1=O (stereo not drawn),0.6,-1.29,4.4,10.1*,-1.56,-2.08,-10.6,-27.6
CC(C)c1ccc(O)c(NC(=O)c2cncc(Br)c2)c1,0.6,0.628,9.6,-0.502,0.0185,-0.995,.,.
Cc1cccc(C)c1OCC(=O)Nc1cccc(NC(=O)c2ccco2)c1,2.4,-0.382,19.6,-0.106,-0.0344,0.582,.,.
CC(=O)c1cccc(-n2nnnc2SCC(=O)Nc2cccc(NC(=O)c3ccco3)c2)c1,5.1,0.0259,8.4,3.6*,0.0284,-0.13,-27.6,?
CCc1c(C)nc2ncnn2c1N1CCCC(C(=O)NCc2ccco2)C1 (stereo not drawn),.,0.991,0.5,2.79*,0.37,-4.46*,?,-42.3
CCCCC(=O)Nc1ccc2c(c1)nc(CCN1CCOCC1)n2C,-0.4,-0.133,-7.5,0.497,-0.981,-0.616,.,.
O=S(=O)(c1ccc2c(c1)OCCO2)N1CCC(c2nc3ccccc3s2)CC1,-1.3,-0.577,18.1,-0.165,0.0327,0.537,.,.
CCOC(=O)N1CCC(NCCNC(=O)c2ccccc2Cl)CC1,5.8,0.42,-9.7,24.9*,-1.59,-9.07*,267*,?

# Bioassay records as filed in PubChem BioAssay.
